pIC50: −log10 of the molar value. Calls of active or inactive are those of the source. The rule behind the calls is not given here.
Assays:
Plasmodium falciparum [1] = assay: Resistance index, ratio of IC50 for multidrug-resistant Plasmodium falciparum K1 to IC50 for Plasmodium falciparum W2; format: functional
Plasmodium falciparum [2] = assay: Resistance index, ratio of IC50 for multidrug-resistant Plasmodium falciparum K1 to IC50 for chloroquine-sensitive Plasmodium falciparum NF54; format: functional
In short: (§1)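 Modified [3H]-hypoxanthine incorporation assay against P. falciparum NF54 (sensitive) and K1 (multidrug-resistant). Values are means of ≥2 or ≥3 independent experiments. The resistance index is the K1 IC50 divided by the NF54 IC50.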

Plasmodium falciparum [3] = assay: Antiplasmodial activity against multidrug-resistant Plasmodium falciparum K1 infected in human erythrocytes after 48 hrs by [3H]-hypoxanthine incorporation assay; format: functional, organism-based; in short: as §1
Plasmodium falciparum [4] = assay: Antiplasmodial activity against Plasmodium falciparum W2 infected in human erythrocytes after 48 hrs by [3H]-hypoxanthine incorporation assay; format: functional, organism-based
CHO = assay: Cytotoxicity against CHO cells by MTT assay; format: cell-based; settings: Cricetulus griseus
In short: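 CHO cells, MTT assay. Stocks 20 mg/mL in DMSO, diluted in complete medium; undissolved samples tested as suspensions. Emetine served as reference (10-fold dilutions, 6 concentrations, lowest 0.001 µg/mL). IC50 derived from full dose–response curves by non-linear fitting.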

[5] = Inhibition of beta haematin formation after 5 to 6 hrs by pyridine-ferrichrome method; format: physicochemical
In short: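 Modified β-haematin inhibition assay. Compounds from DMSO stocks, 0–1000 µM final, in duplicate. NP-40 added (30.55 µM). Haematin suspension added to give 0.5 M acetate pH 4.8 and 100 µM haematin, then incubated 5–6 h at 37 °C. Free haeme detected with pyridine/H2O/acetone/0.2 M HEPES pH 7.4 reagent (final pyridine ~5% v/v) plus acetone, and absorbance read.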

Plasmodium berghei [6] = assay: Antimalarial activity against GFP-transfected Plasmodium berghei ANKA infected in mouse assessed as mean survival days at 10 mg/kg, po qd administered for 4 days; format: functional
In short: (§2)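 Mice (n = 3) infected with GFP-transfected P. berghei ANKA. Compound given orally, dissolved in a vehicle containing ethanol and diluted 10× with water. Multi-dose arms were dosed once daily on four consecutive days (4, 24, 48, 72 h post-infection). Parasitaemia was measured by flow cytometry, detection limit 0.1%. Activity is % reduction relative to controls. Survival was followed for 30 days.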

Plasmodium berghei [7] = assay: Antimalarial activity against GFP-transfected Plasmodium berghei ANKA infected in mouse assessed as reduction in parasitemia at 50 mg/kg, po qd administered for 4 days measured on day 4 post last dose by flow cytometric analysis relative to control; format: functional; design: scale not given: the % may be the effect or the level left
Plasmodium berghei [8] = assay: Antimalarial activity against GFP-transfected Plasmodium berghei ANKA infected in mouse assessed as mean survival days at 50 mg/kg, po qd administered for 4 days; format: functional; in short: as §2
Plasmodium berghei [9] = assay: Antimalarial activity against GFP-transfected Plasmodium berghei ANKA infected in mouse assessed as reduction in parasitemia at 10 mg/kg, po qd administered for 4 days measured on day 4 post last dose by flow cytometric analysis relative to control; format: functional; design: scale not given: the % may be the effect or the level left
Plasmodium falciparum [10] = assay: Antiplasmodial activity against chloroquine-sensitive Plasmodium falciparum NF54 infected in human erythrocytes after 48 hrs by [3H]-hypoxanthine incorporation assay; format: functional, organism-based; in short: as §1
[11] = Selectivity index, ratio of IC50 for CHO cells to IC50 for chloroquine-sensitive Plasmodium falciparum NF54; format: toxicity, cell-based; settings: hamster, read-out: Ratio IC50
[12] = Metabolic stability in BALB/c mouse liver microsomes assessed as compound remaining at […] after 30 mins by HPLC-MS/MS analysis in presence of NADPH; format: ADME; settings: read-out: Stability
Plasmodium berghei [13] = assay: Antimalarial activity against GFP-transfected Plasmodium berghei ANKA infected in mouse assessed as mean survival days at 50 mg/kg, po; format: functional; in short: as §2
[14] = Lipophilicity, log P of the compound; format: physicochemical; settings: octanol/water
Plasmodium berghei [15] = assay: Antimalarial activity against GFP-transfected Plasmodium berghei ANKA infected in mouse assessed as reduction in parasitemia at 50 mg/kg, po by flow cytometric analysis relative to control; format: functional; design: scale not given: the % may be the effect or the level left
[16] = Metabolic stability in human liver microsomes assessed as compound remaining at […] after 30 mins by HPLC-MS/MS analysis in presence of NADPH; format: ADME; settings: read-out: Stability
[17] = Elimination half life in C57Bl/6 mouse at 20 mg/kg, po; format: ADME, organism-based; settings: in vivo, read-out: beta t1/2 (converted)
In short: (§3)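 C57Bl/6 mice, n = 3 per route. IV group dosed 5 mg/kg in DMSO, PEG, EtOH, PPG (2:6:1:7, v/v); tail-tip blood (20 µL) at 0.08, 0.5, 1, 3, 7 and 24 h. Oral group received a single 20 mg/kg gavage as a suspension in 0.5% HPMC in water; blood at 0.5, 1, 3, 5 and 24 h. Whole-blood LC–MS/MS (10–5000 ng/mL) after methanol protein precipitation; non-compartmental analysis.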

Mus musculus [18] = assay: AUC in C57Bl/6 mouse at 5 mg/kg, iv; format: ADME, organism-based; settings: in vivo; in short: as §3
[19] = Volume of distribution in C57Bl/6 mouse at 5 mg/kg, iv; format: ADME, organism-based; settings: in vivo; in short: as §3
Mus musculus [20] = assay: AUC in C57Bl/6 mouse at 20 mg/kg, po; format: ADME, organism-based; settings: in vivo; in short: as §3
Plasmodium berghei [21] = assay: Antimalarial activity against GFP-transfected Plasmodium berghei ANKA infected in mouse assessed as cure rate at 50 mg/kg, po qd administered for 4 days measured over 30 days; format: functional, organism-based
[22] = Elimination half life in C57Bl/6 mouse at 5 mg/kg, iv; format: ADME, organism-based; settings: in vivo, read-out: beta t1/2 (converted); in short: as §3
[23] = Tmax in C57Bl/6 mouse at 20 mg/kg, po; format: ADME, organism-based; settings: in vivo; in short: as §3
[24] = Total clearance in C57Bl/6 mouse at 5 mg/kg, iv; format: ADME, organism-based; settings: in vivo; in short: as §3
[25] = Cmax in C57Bl/6 mouse at 5 mg/kg, iv; format: ADME, organism-based; design: dose 5 mg/kg, route intravenous; settings: in vivo; in short: as §3
[26] = Oral bioavailability in C57Bl/6 mouse at 20 mg/kg; format: ADME, organism-based; settings: in vivo; in short: as §3
[27] = Cmax in C57Bl/6 mouse at 20 mg/kg, po; format: ADME, organism-based; design: dose 20 mg/kg, route oral; settings: in vivo; in short: as §3
Plasmodium berghei [28] = assay: Antimalarial activity against GFP-transfected Plasmodium berghei ANKA infected in mouse assessed as cure rate at 10 mg/kg, po qd administered for 4 days measured over 30 days; format: functional, organism-based
Mus musculus [29] = assay: Toxicity in mouse infected with GFP-transfected Plasmodium berghei ANKA at 50 mg/kg, po qd administered for 4 days measured over 30 days; format: organism-based; settings: in vivo, 720 h
Plasmodium berghei [30] = assay: Antimalarial activity against GFP-transfected Plasmodium berghei ANKA infected in mouse assessed as mean survival days at 30 mg/kg, po qd administered for 4 days; format: functional; in short: as §2
[31] = Stability of the compound by potassium cyanide trapping method; format: physicochemical
[32] = Stability of the compound by methoxylamine trapping method; format: physicochemical
[33] = Drug metabolism assessed as ratio of sum of compound adduct peak area to clozapine adduct peak area by GSH trapping method; format: physicochemical

SMILES | Ratio IC50 (Plasmodium falciparum [1]) | Ratio IC50 (Plasmodium falciparum [2]) | pIC50 (Plasmodium falciparum [3]) | pIC50 (CHO) | pIC50 [5] | MSD (Plasmodium berghei [6]) | Activity (Plasmodium berghei [7]) | MSD (Plasmodium berghei [8]) | Activity (Plasmodium berghei [9]) | pIC50 (Plasmodium falciparum [10]) | selectivity ratio [11] | remaining at 0.5 h [12] | MSD (Plasmodium berghei [13]) | Activity (Plasmodium berghei [15]) | remaining at 0.5 h [16] | also measured
CCN(CC)Cc1cc(Nc2ccnc3cc(Cl)ccc23)ccc1O [AMODIAQUINE] | 1.6 | 2.5 | 8.10 | 3.83 | 4.36 | >30 days | 99.9% | >30 days | 100% | 8.40 | 36800 |  |  |  |  | pIC50 (Plasmodium falciparum [4]): 8.30
CN(C)CCNc1nc2cc(Nc3ccnc4cc(Cl)ccc34)ccc2o1 |  | 3.5 | 7.38 | 5.12 | 3.44 | 24 days | 99.8% | 29.3 days | 99.9% | 7.92 | 633 | > 99% | 13.7 days | 99.5% | > 99% | logP [14]: 3.38
Clc1ccc2c(Nc3ccc4oc(NCCCN5CCCCC5)nc4c3)ccnc2c1 |  | 3.9 | 7.41 | 4.98 | 3.98 | 15.7 days | 99.8% | >30 days | 99.8% | 8.00 | 1060 | 49% | 14 days | 99.5% | 70% | half-life [17]: 654 min; AUC (Mus musculus [18]): 454 (umol/L).min; logP [14]: 4.16; Vd [19]: 24.5 L/kg; AUC (Mus musculus [20]): 1020 (umol/L).min; Activity (Plasmodium berghei [21]): Active; half-life [22]: 600 min; Tmax [23]: 2.9 h; clearance [24]: 28.3 mL/min/kg; Cmax [25]: 2740 nM; bioavailability [26]: 56%; Cmax [27]: 1010 nM
Clc1ccc2c(Nc3ccc4oc(NCCN5CCCC5)nc4c3)ccnc2c1 | 2.75 | 3.73 |  | 5.31 | 4.04 | >30 days | 99.8% | >30 days | 99.8% | 7.82 | 327 | 81% | 23.3 days | 99.5% | 62% | Activity (Plasmodium berghei [28]): Active; Activity (Mus musculus [29]): Non-toxic; Activity (Plasmodium berghei [21]): Active
CCN(CC)CCCC(C)Nc1ccnc2cc(Cl)ccc12 (stereo not given) [CHLOROQUINE] |  |  |  |  |  | 16 days |  |  | 99.9% |  |  |  |  |  |  | MSD (Plasmodium berghei [30]): 24 days
Clc1ccc2c(Nc3ccc4[nH]c(NCCN5CCOCC5)nc4c3)ccnc2c1 | 3.93 |  | 6.13 |  |  |  |  |  |  |  |  |  |  |  |  | pIC50 (Plasmodium falciparum [4]): 6.72
CC(C)(C)Nc1nc2cc(Nc3ccnc4cc(Cl)ccc34)ccc2s1 | 0.79 |  |  |  |  |  |  |  |  |  |  |  |  |  |  | Stability [31]: Unstable; Stability [32]: Unstable; Ratio [33]: 0.74

— ChEMBL document CHEMBL3603782, “Antimalarial benzoheterocyclic 4-aminoquinolines: Structure-activity relationship, in vivo evaluation, mechanistic and bioactivation studies” (Bioorg Med Chem, 2015)
